# Data from ChEMBL document CHEMBL1129459, “Studies on disease-modifying antirheumatic drugs: synthesis of novel quinoline and quinazoline derivatives and their anti-inflammatory effect” (1996).
# Assays:
# Format in all cases: functional
# [1] = test system: Rattus norvegicus; experiment: Inhibitory effect of 12.5 mg/Kg orally administered compound against swelling of right hand paw as a measure of anti-inflammatory activity; settings: po
# [2] = organism: Rattus norvegicus; experiment: Effective dose to inhibit the rat's left hand paw swelling by 50%.
# How it was run: (§1)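 Adjuvant arthritis in male Lewis rats, 7 weeks old, n = 7. Rats were sensitized intradermally in the right hind plantar site with 0.05 mL of 0.5% killed M. tuberculosis H37 RA in liquid paraffin. Compound in 0.5% methylcellulose was given p.o. once daily for 14 days, starting day 0. Left hind paw volume was measured on days 0 and 14. ED50 came from linear regression across three or four doses.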
# [3] = organism: Rattus norvegicus; experiment: Bone resorption inhibitory effect was evaluated as calcium released from bone into medium at 10 uM compound concentration, expressed as percent of control; parameters: scale not given: the % may be the effect or the level left
# How it was run: (§2)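 Rat fetal long-bone (Raisz) assay. A pregnant Sprague–Dawley rat received 50 µCi 45Ca s.c. on gestation day 18. Fetal humeri (radii and ulnae) were taken the next day and cleaned of connective tissue and cartilage. Bones were preincubated 24 h at 37 °C, 5% CO2, in BGJb medium with 2 mg/mL BSA. They were then cultured 2 days with compound at 10 or 30 µM final. Read-out was 45Ca released/(released + bone-retained) ×100, mean of five bones, as % of untreated same-litter controls.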
# [4] = test system: Rattus norvegicus; experiment: Inhibition of adjuvant induced swelling of rat right hind paw by 50 mg/kg p.o. administration.; settings: route oral
# [5] = organism: Rattus norvegicus; experiment: Bone resorption inhibitory effect was evaluated as calcium released from bone into medium at 30 uM compound concentration, expressed as percent of control; parameters: scale not given: the % may be the effect or the level left; how it was run: as §2
# [6] = organism: Rattus norvegicus; experiment: Effective dose of compound to inhibit the rat's left hand paw swelling by 50%.; how it was run: as §1
# [7] = organism: Rattus norvegicus; experiment: Bone resorption inhibitory effect was evaluated as calcium released from bone into medium at 25 uM compound concentration, expressed as percent of control; parameters: scale not given: the % may be the effect or the level left
smiles,measurement,setting,value
COc1ccc(-c2nc(Cn3ccnc3C)nc3cc(OC)c(OC)cc23)cc1OC,inhibition in vivo at 12.5 mg/kg,[1],< 50%
CCOC(=O)c1c(CCCn2cncn2)nc2cc(OC)c(OC)cc2c1-c1ccc(OC)c(OC)c1,inhibition in vivo at 12.5 mg/kg,[1],< 50%
CCOC(=O)c1c(Cn2ccnc2CC)nc2cc(OC)c(OC)cc2c1-c1ccc(OC)c(OC)c1,ED50,[2],9.1 mg/kg
COC(=O)c1c(CSc2nccn2C)nc2cc(OC)c(OC)cc2c1-c1ccc(OC)c(OC)c1,Activity,[3],46%
same,inhibition in vivo at 50 mg/kg,[4],67%
CCOC(=O)c1c(CSc2nccn2C)nc2cc(OC)c(OC)cc2c1-c1ccccc1,inhibition in vivo at 50 mg/kg,[4],31%
CCOC(=O)c1c(CSc2nccn2CC)nc2cc(OC)c(OC)cc2c1-c1ccc(OC)c(OC)c1,inhibition in vivo at 50 mg/kg,[4],51%
CCOC(=O)c1c(Cn2ccnc2C)nc2cc(OC)c(OC)cc2c1-c1ccc(OC)c(OC)c1,inhibition in vivo at 12.5 mg/kg,[1],55%
CCOC(=O)c1c(CSc2nccn2C)nc2cc(OC)c(OC)cc2c1-c1ccc(Cl)cc1,inhibition in vivo at 50 mg/kg,[4],41%
CCOC(=O)c1c(CSc2nccn2C)nc2ccccc2c1-c1ccc(OC)c(OC)c1,inhibition in vivo at 50 mg/kg,[4],33%
CCOC(=O)c1c(CCc2nccn2C)nc2cc(OC)c(OC)cc2c1-c1ccc(OC)c(OC)c1,ED50,[2],14.7 mg/kg
same,inhibition in vivo at 50 mg/kg,[4],75%
CCOC(=O)c1c(CSc2nccn2C)nc2cc(OCC)c(OCC)cc2c1-c1ccc(OC)c(OC)c1,inhibition in vivo at 50 mg/kg,[4],59%
CCOC(=O)c1c(CSc2nccn2C)nc2cc(OC)c(OC)cc2c1-c1ccc2c(c1)OCO2,inhibition in vivo at 50 mg/kg,[4],63%
CCOC(=O)c1c(CSc2nccn2C)nc2cc3c(cc2c1-c1ccc(OC)c(OC)c1)OCCO3,Activity,[3],66%
same,inhibition in vivo at 50 mg/kg,[4],56%
CCOC(=O)c1c(C[S+]([O-])c2nccn2C)nc2cc(OC)c(OC)cc2c1-c1ccc(OC)c(OC)c1 (centres undefined),ED50,[2],6.5 mg/kg
same,inhibition in vivo at 12.5 mg/kg,[1],73%
CCOC(=O)c1c(Cn2ccnc2)nc2cc(OC)c(OC)cc2c1-c1ccc(OC)c(OC)c1,ED50,[2],7.7 mg/kg
same,inhibition in vivo at 12.5 mg/kg,[1],70%
CCOC(=O)c1c(CSc2nccn2C)nc2cc(OC)c(OC)cc2c1-c1ccc(C)cc1,inhibition in vivo at 50 mg/kg,[4],67%
COc1ccc(-c2nc(CSc3nccn3C)nc3cc(OC)c(OC)cc23)cc1OC,inhibition in vivo at 50 mg/kg,[4],< 50%
COc1ccc(-c2nc(Cn3cncn3)nc3cc(OC)c(OC)cc23)cc1OC,inhibition in vivo at 12.5 mg/kg,[1],< 50%
COc1ccc(-c2nc(CCc3nccn3C)nc3cc(OC)c(OC)cc23)cc1OC,inhibition in vivo at 50 mg/kg,[4],71%
CCOC(=O)c1c(CSc2nccn2C)nc2cc(OC)c(OC)cc2c1-c1ccc(OC)c(OC)c1,Activity,[5],57%
same,ED50,[6],25 mg/kg
same,inhibition in vivo at 50 mg/kg,[4],60%
CCOC(=O)c1c(CSc2nncn2C)nc2cc(OC)c(OC)cc2c1-c1ccc(OC)c(OC)c1,ED50,[6],11.6 mg/kg
same,inhibition in vivo at 50 mg/kg,[4],66%
CCOC(=O)c1c(CS(=O)(=O)c2nccn2C)nc2cc(OC)c(OC)cc2c1-c1ccc(OC)c(OC)c1,inhibition in vivo at 50 mg/kg,[4],56%
CCOC(=O)c1c(CSc2ncc[nH]2)nc2cc(OC)c(OC)cc2c1-c1ccc(OC)c(OC)c1,inhibition in vivo at 50 mg/kg,[4],60%
CCOC(=O)c1c(CSc2nccn2C)nc2cc(OC)c(OC)cc2c1-c1ccc(OC)cc1,inhibition in vivo at 50 mg/kg,[4],64%
CCOC(=O)c1c(CSc2nccn2C)nc2ccc(OC)cc2c1-c1ccc(OC)cc1,Activity,[3],66%
same,inhibition in vivo at 50 mg/kg,[4],45%
CCOC(=O)c1c(Cn2cncn2)nc2cc(OC)c(OC)cc2c1-c1ccc(OC)c(OC)c1,Activity,[5],59%
same,ED50,[2],2.6 mg/kg
same,inhibition in vivo at 12.5 mg/kg,[1],65%
COc1cc2c(OC)c3c(c(-c4ccc5c(c4)OCO5)c2cc1OC)C(=O)OC3 [JUSTICIDIN A],Activity,[7],48%
same,inhibition in vivo at 50 mg/kg,[4],10%
